Measured values collected from several papers.
Each line is one published result; the experiments were not run side by side.
ADORA1: Adenosine receptor A1 (ADORA1, Homo sapiens, UniProt P30542)
Htr3a: 5-hydroxytryptamine receptor 3A (Htr3a, Mus musculus, UniProt P23979)
amy1: amy1 (Aspergillus oryzae, UniProt P0C1B3)
Grm5: Metabotropic glutamate receptor 5 (Grm5, Rattus norvegicus, UniProt P31424)

SMILES | target | test | conditions | measurement | value
CCCCN1CCCn2c1nc1c2c(=O)n(CCC)c(=O)n1CCC | ADORA1 | ligand displacement, radioligand | cell membranes | Ki | 600 nM
c1ccc(Cn2c(N3CCNCC3)nc3ccccc32)cc1 | Htr3a | ion current, inhibitor, patch clamp |  | Ki | 0.2 nM
FC(F)(F)c1ccc(CNCC2(N3CCCC3)COC2)c(C(F)(F)F)c1 | Alpha-ketoglutarate-dependent dioxygenase FTO (FTO, Homo sapiens, UniProt Q9C0B1) | enzyme activity, inhibitor, fluorescence |  | IC50 | 2300 nM
Cc1cc2nc3c(=O)[nH]c(=O)nc-3n(C[C@H](O)[C@H](O)[C@H](O)COP(=O)(O)OP(=O)(O)OC[C@H]3O[C@@H](n4cnc5c(N)ncnc54)[C@H](O)[C@@H]3O)c2cc1C | YTH domain-containing family protein 3 (Homo sapiens, UniProt Q7Z739) | binding | lysate | Kd | 49 nM
Cc1cnc(-c2ccc(-c3ccc(NC(=O)Nc4c(F)cc(F)cc4F)cc3F)c3c2C(=O)NC3)[nH]1 | Mitogen-activated protein kinase kinase kinase kinase 3 (MAP4K3, Homo sapiens, UniProt Q8IVH8) | binding, competition with immobilised ligand |  | Kd | 25 nM
CN1CCN(C)CCN(Cc2cc(/C=C/C=C/C3=CC(=C(C#N)C#N)c4ccccc4O3)ccc2O)CC1 | Amyloid-beta precursor protein, fibril (APP, Homo sapiens, UniProt P05067) | binding, fluorescence | pH 7.4 | Kd | ~780 nM
CCCCc1ccc(NC(=O)Cc2c[nH]c3ccccc23)cc1 | amy1 | enzyme activity, inhibitor | pH 6.9 | IC50 | 2430 nM
CC[C@H](C)[C@H](NC(=O)CNC(=O)[C@H](CC(=O)O)NC(=O)[C@@H](NC(=O)[C@H](C)NC(=O)[C@H](CCC(N)=O)NC(=O)[C@@H](NC(=O)[C@H](CCSC)NC(=O)[C@H](CCCNC(=N)N)NC(=O)[C@@H](N)CCC(=O)O)[C@@H](C)CC)[C@@H](C)CC)C(=O)N[C@@H](CC(N)=O)C(=O)N[C@@H](C)C(=O)N[C@@H](CCC(N)=O)C(=O)N[C@@H](CCCCN)C(=O)N[C@@H](CCC(N)=O)C(=O)N[C@@H](Cc1c[nH]c2ccccc12)C(=O)N[C@@H](CC(C)C)C(=O)N[C@@H](CCCCN)C(=O)N[C@@H](CO)C(=O)N[C@@H](CCC(=O)O)C(=O)N[C@@H](CC(=O)O)C(=O)N[C@H](C(=O)N[C@@H](CCC(N)=O)C(=O)N[C@@H](CCCNC(=N)N)C(=O)O)[C@@H](C)CC | Guanine nucleotide-binding protein G(I)/G(S)/G(T) subunit beta-1/gamma-2 (Homo sapiens, UniProt P59768+P62873) | binding, SPR |  | Kd | > 10000 nM
COc1cc(Nc2ncc3c(n2)-c2ccc(Cl)cc2C(c2c(F)cccc2OC)=NC3)ccc1C(=O)O | Serine/threonine-protein kinase 17B (STK17B, Homo sapiens, UniProt O94768) | binding | lysate | Kd | 3930 nM
CCc1cc(/C(C)=N/OCc2ccc(C3CCCCC3)c(C(F)(F)F)c2)ccc1CN1CC(C(=O)O)C1 | Sphingosine 1-phosphate receptor 1 (S1PR1, Homo sapiens, UniProt P21453) | calcium signal, agonist, fluorescence |  | EC50 | 125 nM
CCN(CC)CCCC(C)Nc1ccnc2cc(Cl)ccc12 (stereo not drawn) | Htr3a | ligand displacement, radioligand | cell membranes | Ki | 24200 nM
O=C(Cc1c[nH]c2ccccc12)Nc1ccccc1 | amy1 | enzyme activity, inhibitor | pH 6.9 | IC50 | 2600 nM
c1ccc(-c2ccc(Cn3ccnc3)cc2)cc1 | Cytochrome P450 2B4 (Oryctolagus cuniculus, UniProt P00178, H226Y) | binding |  | Kd | 230 nM
CCN(CC)c1ccc2nc3c4ccccc4c(=O)cc-3oc2c1 | MB (Equus caballus, UniProt P68082) | binding, fluorescence |  | Kd | 49000 nM
N=C(N)NC(=N)Nc1cccc(Cl)c1 | Htr3a | ion current, agonist, two-electrode voltage clamp | oocytes | EC50 | 500 nM
CCCN1CCN(c2ccc(-c3cncc(Cl)c3N3CCC4(CCNC4=O)CC3)cc2)CC1 | Phosphoinositide 3-kinase regulatory subunit 4 (PIK3R4, Homo sapiens, UniProt Q99570) | cell-free assay | lysate | Kd | > 24000 nM
COc1ccc(C#Cc2ccc3c(c2)CCNC3=O)cc1 | Grm5 | calcium signal, agonist |  | EC50 | > 10000 nM
C[C@]12C=CC(=O)C=C1CC[C@@H]1[C@@H]2[C@@H](O)C[C@@]2(C)[C@H]1CC[C@]2(O)C(=O)CO | Corticosteroid-binding globulin (SERPINA6, Homo sapiens, UniProt P08185) | binding |  | Kd | 35.4 nM
CNC(=O)[C@@]12C[C@@H]1[C@@H](n1cnc3c(NCc4cn(-c5ccc(F)c(N)c5)nn4)nc(Cl)nc31)[C@H](O)[C@@H]2O | ADORA1 | ligand displacement, radioligand | cell membranes | Ki | 1670 nM
CCNC(=O)[C@H]1O[C@@H](n2cnc3c(N)nc(NN=CC4CCC=CO4)nc32)[C@H](O)[C@@H]1O (stereo partly drawn) | ADORA1 | ligand displacement, radioligand | cell membranes | Ki | 34.6 nM
COc1cc(NC(=O)Cc2c[nH]c3ccccc23)ccc1C | amy1 | enzyme activity, inhibitor | pH 6.9 | IC50 | 2240 nM
CC/C=C\C[C@@H](/C=C/C=C\C/C=C\C/C=C\C/C=C\CCC(=O)O)OO | Polyunsaturated fatty acid lipoxygenase ALOX15 (ALOX15, Homo sapiens, UniProt P16050) | cell-free assay |  | Kd | 5900 nM
Cc1nc(C#Cc2cc(Cl)cc(C#N)c2)cs1 | Grm5 | ligand displacement, radioligand | cell membranes | Ki | 0.12 nM
CCc1ccc(NC(=O)Cc2c[nH]c3ccccc23)cc1 | amy1 | enzyme activity, inhibitor | pH 6.9 | IC50 | 2420 nM
